FGF22 binding: binders of recombinant human FGF22 by thermal shift. Q9HCT0. SYPRO orange fluorescence; percent of sucrose octasulfate shift, DMSO zero. activity (Tm shift, normalised), % at 9.99 µM. actives 1.5% (n = 340,000). AID 651658;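 active = mean Tm shift, scaled 0 neutral to 100 positive control, at about 1.3% or above, every replicate too, limit read from the data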
Efflux pump inh: inhibitors of Candida antifungal efflux pumps expressed in yeast; inhibition, % at 10 µM; AID 485275; S. cerevisiae Candida pump triplex, Nile Red efflux; actives 0.44% (n = 330,000);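 active = plate passing quality check with inhibition over a set limit, or well fluorescence over plate mean plus 4 SD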;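 note: Nile Red retained in pooled yeast measured as flow cytometry median fluorescence; higher means more Nile Red kept so more efflux inhibition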
ARFGAP1 inh: rat ARFGAP1 inhibition; Q62848; Arfgap1-stimulated ARF1 GTP hydrolysis, GDP FP detection; inhibition, % at 16.5 µM; actives 0.26% (n = 360,000);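 active = inhibition above a per-plate limit, mean inhibition of low control wells plus 3 SD, cut at about 25% in these data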
Target sequence (Q62848 1-136 limits assumed): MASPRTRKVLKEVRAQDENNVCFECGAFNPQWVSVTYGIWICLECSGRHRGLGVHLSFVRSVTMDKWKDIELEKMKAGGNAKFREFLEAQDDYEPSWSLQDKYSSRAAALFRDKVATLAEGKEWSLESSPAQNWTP
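material = rat Arfgap1 catalytic domain, aa 1-136 | also added = human ARF1(Δ1-17)-GTP substrate | compound dosing = one concentration, 16.5 µM, DMSO 1.26% | times = GTP hydrolysis reaction 2 h at 25 °C | measured by = FP, GDP Alexa 633 tracer displaced from anti-GDP antibody, 620/688 nm | evaluation = percent inhibition of Arfgap1-stimulated GTP hydrolysis | replication = single well per compound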
Rtt109 Vps75: inhibitors of Candida albicans Rtt109/Vps75 histone acetyltransferase; purified Rtt109/Vps75, ThioGlo CoA-SH fluorescence, 4 h; inhibition, % at 34.9 µM; actives 0.16% (n = 330,000); AID 540336;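 active = inhibition of at least 50% in every replicate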
ASAP1 GAP inh: inhibitors of human ASAP1 ArfGAP activity | AID 624377 | actives 0.19% (n = 360,000) | ASAP1-stimulated ARF1 GTP hydrolysis, GDP FP detection | inhibition, % at 16.5 µM; in the data active = inhibition above about 25%
Target sequence (Q9ULH1 325-724 limits assumed): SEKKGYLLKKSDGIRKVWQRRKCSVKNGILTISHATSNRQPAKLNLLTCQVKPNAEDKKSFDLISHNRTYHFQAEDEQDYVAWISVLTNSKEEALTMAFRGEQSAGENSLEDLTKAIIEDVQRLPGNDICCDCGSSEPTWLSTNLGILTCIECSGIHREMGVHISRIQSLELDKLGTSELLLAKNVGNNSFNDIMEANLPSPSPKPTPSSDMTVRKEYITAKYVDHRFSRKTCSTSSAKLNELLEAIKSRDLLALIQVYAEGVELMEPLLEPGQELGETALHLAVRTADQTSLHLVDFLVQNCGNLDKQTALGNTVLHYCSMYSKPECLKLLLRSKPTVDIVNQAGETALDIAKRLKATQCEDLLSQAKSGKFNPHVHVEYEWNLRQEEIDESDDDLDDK
Hits are given with their value; 0 = inactive; ? = inconclusive; - = not tested or not shown. An excerpt weighted towards active compounds, which were near 1.9% of everything screened.

SMILES	FGF22 binding	Efflux pump inh	ARFGAP1 inh	Rtt109 Vps75	ASAP1 GAP inh
O=C(NC1CCS(=O)(=O)C1)c1cccc(S(=O)(=O)N2CCCC2)c1 (configuration not stated)	43.2	0	0	0	0
CCCn1c(N)c(C(=O)CSc2nnc(C3CC3)n2C2CC2)c(=O)[nH]c1=O	43.0	0	0	0	0
COc1ccc(-n2c(CNC(=O)COc3ccc(Cl)cc3Cl)n[nH]c2=S)cc1	43.2	0	0	0	0
CCN(CC)S(=O)(=O)c1cccc(NC(=O)CN2C(=O)NC3(CCC(C)CC3)C2=O)c1 (configuration not stated)	0	-	0	0	0
O=C1C(Nc2ccc(O)cc2)=C/C(=N/S(=O)(=O)c2cccs2)c2ccccc21	0	-	0	0	32
COc1ccc(CNC(=O)c2cccs2)cc1	-	0	0	0	0
Cc1ccn2c(=O)nc(SCC(=O)N3CCCCCC3)nc2c1	0	0	0	0	0
COc1cccc(N2CC(=O)N(NC(=O)c3sc4nc(C)cc(C)c4c3N)CC2=O)c1	0	0	0	0	0
CC(=O)c1cccc(Nc2nc(-c3ccccc3)nc3ccccc23)c1	0	0	0	0	0
O=C1OCC/C1=C1/NCCNC1=O	43.6	-	0	-	0
O=C(COC(=O)CNC(=O)c1ccc(Cl)cc1Cl)NC(=O)NC1CCCCC1	-	0	0	0	0
CCOc1ccc(C(=O)CCC(=O)NCC(=O)Nc2ccc(F)c(F)c2F)cc1	0	-	0	-	0
C[C@@H]1CCCCO[C@@H](CN(C)C(=O)Nc2ccccc2)[C@H](C)CN([C@H](C)CO)C(=O)c2cc(NS(=O)(=O)c3ccc(Cl)cc3)ccc2O1	3.6	-	-	-	-
COc1cccc(CNC(=O)CCNS(=O)(=O)c2cccc3nsnc23)c1	0	0	0	0	0
COC(=O)c1cc2c(ccn2-c2ccc(F)cc2)n1CC(=O)C(C)(C)C	0	0	0	54.2	0
CN(CC(=O)Nc1ccccc1Cl)C(=O)COC(=O)CN1C(=O)NC2(CCCC2)C1=O	0	0	0	0	0
CC(C)(C)C(=O)N1CCN(CCN2C(=O)c3cccc4cccc(c34)C2=O)CC1	0	0	0	0	0
O=C(N/N=C/c1ccc(OC(F)F)cc1OC(F)F)c1cccc(S(=O)(=O)N2CCOCC2)c1	44.0	0	0	0	0
CCN(CC(=O)Nc1ccccc1OC)C(=O)c1ccc2[nH]c3c(c2c1)CC(C)CC3 (configuration not stated)	0	0	0	0	0
CCOC(=O)c1nc(NCc2ccccc2)c2ccccc2n1	44	0	0	0	0
CNC[C@H]1Oc2ccc(NC(=O)NC3CCCCC3)cc2C(=O)N([C@@H](C)CO)C[C@H]1C	0	-	-	-	-
Cc1cccc(N/C(N)=N/c2nc(C)cc(=O)[nH]2)c1	43	0	0	0	0
COc1ccc(CN(C)C[C@@H]2Oc3ccc(NS(=O)(=O)c4ccc(OC)cc4)cc3CC(=O)N([C@H](C)CO)C[C@@H]2C)cc1	0	-	-	-	-
Cn1c(=O)cc(N2CCOCC2)[nH]c1=O	0	0	0	0	0
COc1ccc(C(=O)NNC(=O)c2ccccn2)cc1	43.8	0	0	0	0
SMILES	FGF22 binding	Efflux pump inh	ARFGAP1 inh	Rtt109 Vps75	ASAP1 GAP inh
Cn1c(NC(=O)c2ccc(Cl)cc2)cc(=O)n(C)c1=O	44	0	0	0	0
CC(C)NC1(C#N)CCN(Cc2ccccc2)CC1	43.3	-	0	0	0
O=C(Nc1nccs1)c1ccc(-c2ccc(Cl)cc2Cl)o1	0	0	0	0	0
Cn1c(=O)c2cc(NC(=O)NCc3ccc(Cl)cc3Cl)ccc2n1Cc1ccc(F)cc1	44.8	-	0	-	0
O=C(c1ccccc1NS(=O)(=O)c1cccc2cccnc12)N1CCOCC1	43.4	0	0	0	0
CCOC(=O)C1CCN(C(=O)COC(=O)/C=C/c2ccc([N+](=O)[O-])cc2)CC1	0	0	0	0	0
O=C(COc1ccc(Cl)cc1)NCc1nnc2c3ccccc3c(-c3ccccc3)nn12	-	0	0	0	0
CCOc1ccc(/C=C/C(=O)Nc2ccc(C(N)=O)cc2)cc1OC	-	0	0	0	0
CCOC(=O)N1CCN(C(=O)C2CCN(C(=O)c3ccccc3C)CC2)CC1	1.4	-	0	?	0
Fc1ccc(-c2csc(=S)[nH]2)cc1	43.0	0	0	0	0
CCCCOP(=O)(c1ccc(N(C)C)cc1)C(Nc1ccccc1)c1ccccc1 (configuration not stated)	0	0	0	0	0
Cc1ccnc(NS(=O)(=O)c2ccc(NC(=O)c3ccc(Br)o3)cc2)n1	0	0	0	0	0
Cc1cc2nc(C3CCN(C(=S)NCC(C)C)CC3)[nH]c2cc1C	1.9	0	0	-	0
Cc1nn(-c2ccccc2)c(C)c1C(=O)OC(C)C(=O)Nc1ccc(C(N)=O)cc1 (configuration not stated)	43.0	0	0	0	0
C[C@@H]1CN([C@H](C)CO)C(=O)Cc2cc(NS(=O)(=O)c3ccccc3)ccc2O[C@H]1CN(C)CC1CCCCC1	0	-	-	-	-
Cc1noc(C)c1S(=O)(=O)Nc1ccc2c(c1)C(=O)N([C@H](C)CO)C[C@@H](C)[C@H](CN(C)Cc1ccc(C(=O)O)cc1)OCCCC[C@@H](C)O2	0	-	-	-	-
Cc1nc(NC(=S)Nc2ccccc2)sc1C	43	0	0	0	0
COc1ccccc1N1N=C(c2ccc([N+](=O)[O-])cc2)CC1c1ccccc1 (configuration not stated)	2.7	0	0	0	0
COc1ccc(-c2sc3ccccc3c2-c2ccc(OCCN3CCCCC3)cc2)cc1	0	0	0	0	0
C/C(=N\NC(=O)CC#N)c1ccc(Oc2ccccc2)cc1	43.8	0	0	0	0
CCc1ccccc1NC(=O)C1CCN(C(=O)c2ccc([N+](=O)[O-])cc2)CC1	0	0	0	57.6	0
CCOc1ccc(S(=O)(=O)NCCC(=O)Nc2cccc(C(=O)OC)c2)cc1	0	0	0	54	0
CCOC(=O)CNC(=O)C1Cc2ccccc2CN1S(=O)(=O)c1cccs1 (configuration not stated)	43.4	0	0	0	0
CC(=C/c1ccc(C(C)C)cc1)/C=N/NC(=O)c1ccncc1	43	0	0	0	0
O=C(c1ccco1)[C@@H]1[C@@H]2C(=O)N(c3ccccc3)C(=O)[C@@H]2C2c3ccccc3C=CN21 (some centres not stated)	-	0	0	0	34.1
Cc1ccc(NC(=O)CCC(=O)NNC(=O)COc2ccc([N+](=O)[O-])cc2)cc1C	0	0	0	0	0
Cc1noc(C)c1S(=O)(=O)Nc1ccc2c(c1)C(=O)N([C@@H](C)CO)C[C@H](C)[C@H](CN(C)Cc1ccc(C(=O)O)cc1)OCCCC[C@H](C)O2	1.3	-	-	-	-
N=c1c[n+](N2CCOCC2)[n-]o1	0	0	0	55.6	0

Screening data deposited in PubChem by several laboratories.
